STK33 kinase inh: inhibitors of purified STK33 kinase, primary screen, biochemical, ADP-Glo luminescence, homogeneous, cell-free | inhibition, % at 10 µM | AID 2661, 2010 | hit rate 0.073% among 320,000 | MBP phosphorylation;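 active means inhibition at or above 25%, using the most active replicate where run in duplicate; inactive means inhibition below 25%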
GSK3 alpha inh: blockers of GSK3A enzyme activity – biochemical, luminescence, cell-free homogeneous, HTS, primary screen; GSK-3 alpha kinase, ADP-Glo luminescence, 60 min; inhibition, % at 10 µM; Glycogen synthase kinase-3 alpha (Homo sapiens), P49840; hit rate 0.1% among 320,000; AID 2650, 2010;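 active means more than half of replicates show inhibition above 20%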;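 further: GST-tagged GSK-3 alpha with peptide substrate and 25 µM ATP; 0% = DMSO neutral wells and 100% = GW8510 positive control wells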
Target sequence (P49840 whole entry, looked up): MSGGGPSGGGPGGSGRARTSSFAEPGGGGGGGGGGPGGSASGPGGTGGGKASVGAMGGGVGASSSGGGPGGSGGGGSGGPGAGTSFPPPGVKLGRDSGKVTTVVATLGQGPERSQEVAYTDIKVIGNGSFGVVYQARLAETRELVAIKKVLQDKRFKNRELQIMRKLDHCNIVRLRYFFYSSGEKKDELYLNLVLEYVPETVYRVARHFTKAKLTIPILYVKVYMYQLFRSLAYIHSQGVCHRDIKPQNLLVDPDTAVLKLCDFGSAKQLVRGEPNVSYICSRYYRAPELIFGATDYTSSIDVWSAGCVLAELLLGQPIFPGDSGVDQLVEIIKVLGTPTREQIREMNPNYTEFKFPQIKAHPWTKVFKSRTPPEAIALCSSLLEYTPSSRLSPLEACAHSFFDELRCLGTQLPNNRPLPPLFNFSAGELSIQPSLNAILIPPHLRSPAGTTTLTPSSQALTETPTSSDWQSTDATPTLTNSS
Efflux pump inh: inhibitors of Candida efflux pumps in yeast, primary screen, S. cerevisiae, Nile Red, multiplex | S. cerevisiae Candida pump triplex | inhibition, % at 10 µM | hit rate 0.44% among 330,000;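 active means plate passing quality check with inhibition over a set limit, or well fluorescence over plate mean plus 4 SD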;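 further: Nile Red retained in pooled yeast measured as flow cytometry median fluorescence; 0% = buffer negative control and 100% = Enniatin B positive control; higher means more Nile Red kept so more efflux inhibition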
PolyA inh: polyadenylation inhibitors in yeast reporter cells, primary screen, luminescence, S. cerevisiae. S. cerevisiae SKY197-pL101 polyadenylation reporter, beta-gal luminescence; efflux-impaired pdr1/pdr3 knockout yeast; score 100 = 6 SD above DMSO. activity score, % at 12 µM. hit rate 0.02% among 300,000;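 active means lowest replicate activity score at least 50, where 100 means six control SD above control mean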;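 further: yeast exposed to compound for 9 h at 30 °C; higher score means more reporter readthrough which indicates perturbed polyadenylation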
GSK3B inh: human GSK3beta kinase inhibitors, primary screen, biochemical, cell-free homogeneous, HTS. hit rate 0.038% among 300,000. AID 2097, 2009. activity score (negative = inhibition), % at 10 µM. Glycogen synthase kinase-3 beta (Homo sapiens), P49841. GST-GSK3beta kinase, ADP-Glo luminescence, 60 min; hits give low values;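 active means more than half of replicate wells score below -50%, meaning over 50% inhibition versus plate controls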;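 further: 0% = median DMSO wells and -100% = median GW8510 positive control wells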
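Test system: GST-fused GSK3beta enzyme, cell-free | Quantity: 1.6 ng GST-GSK3beta enzyme per well | Reagent: 25 µM ATP with peptide substrate | Schedule: 60 min enzyme reaction, room temperature | Signal: Luminescent ADP-Glo measurement of ADP formed | Read-out basis: Score relative to plate controls | Control set: DMSO and 20 µM GW8510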
Yeast cmpd fluor: counter-screen for efflux pump inhibitors: compound fluorescence. shares compounds with Efflux pump inh. S. cerevisiae AD/pABC3, flow cytometry. fluorescence ratio to DMSO, % at 10 µM. hit rate 4% among 1,700;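 active means fluorescence ratio to DMSO above its plate's cutoff, the plate mean ratio plus 5 SD, cut at about 210% in these data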;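 further: unstained yeast with no Nile Red so the signal is compound autofluorescence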
Mdr1 pump inh: inhibitors of Candida albicans Mdr1 efflux, confirmation, flow cytometry, singleplex, Cherry Pick1 set. shares compounds with Efflux pump inh. S. cerevisiae AD/CaMDR1, Nile Red efflux. inhibition, % at 10 µM. hit rate 1% among 1,700; in the data active means inhibition above about 26%;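 further: 0% = DMSO vehicle and 100% = reference inhibitor; higher means more Nile Red retained so more efflux inhibition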
Cdr2 pump inh: inhibitors of Candida albicans Cdr2 efflux pump, confirmation, S. cerevisiae AD/CaCDR2, flow cytometry, cherry pick 1, singleplex; hit rate 4% among 1,700; Nile Red retention ratio vs DMSO, % at 10 µM; shares compounds with Efflux pump inh; Nile Red retention; in the data active means Nile Red retention ratio vs DMSO above about 190%;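 further: higher ratio means more blocking of Cdr2 efflux of the dye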
Cdr1 pump inh: inhibitors of Candida albicans Cdr1 efflux pump, confirmation, S. cerevisiae AD/CaCDR1, flow cytometry, cherry pick 1, singleplex; AID 588522, 2011; Nile Red efflux; inhibition, % at 10 µM; hit rate 1% among 1,700; shares compounds with Efflux pump inh;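 active means inhibition above the screen-wide mean plus twice its standard deviation, cut at about 32% in these data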
Numbers without * were called inactive. Shown are actives, neighbours in structure and some others; about 0.6% of the full set was active somewhere.

`S=C(NCCCN1CCOCC1)N1CCN(c2nc(-c3ccccc3)cs2)CC1` gave STK33 kinase inh 0, GSK3 alpha inh 4, Efflux pump inh 1.3*, PolyA inh -7, GSK3B inh -7, Yeast cmpd fluor 89, Mdr1 pump inh 0, Cdr2 pump inh 97 and Cdr1 pump inh 0.
`COc1ccc(-c2csc(NC3=NCCCCC3)n2)cc1` gave STK33 kinase inh 2, GSK3 alpha inh 0, Efflux pump inh 0, PolyA inh 12 and GSK3B inh 2.
COc1cc(CCCN2C(N)=NC[C@H]2Cc2ccc(O)cc2)cc(OC)c1OC was read as STK33 kinase inh 0, GSK3 alpha inh 0, Efflux pump inh 0, PolyA inh 8 and GSK3B inh 4.
For O=c1[nH]c(C2CCCN(S(=O)(=O)c3ccc(F)cc3)C2)nc2c1nnn2Cc1ccc(F)cc1 (stereo not drawn) the results were STK33 kinase inh 0, GSK3 alpha inh -2, Efflux pump inh 0, PolyA inh 0 and GSK3B inh 2.
CC(C)Oc1ccc(-c2cc(C(=O)NCCN3CCOCC3)c3ccccc3n2)cc1 was read as STK33 kinase inh -2, GSK3 alpha inh -2, Efflux pump inh 0, PolyA inh -4, GSK3B inh -9, Yeast cmpd fluor 96, Mdr1 pump inh 0, Cdr2 pump inh 103 and Cdr1 pump inh 0.
For C[n+]1ccccc1N1CCN(c2ccccc2Cl)CC1 the results were STK33 kinase inh -3, GSK3 alpha inh 1, Efflux pump inh 0, PolyA inh 7 and GSK3B inh -1.
Screening CS(=O)(=O)N1CCN(c2ccc(NC(=O)CSc3ccc(Cl)cc3)cc2)CC1 returned STK33 kinase inh -4, GSK3 alpha inh 0, Efflux pump inh 0, PolyA inh 14 and GSK3B inh 5.
Cn1c(Cc2ccccc2)nnc1SCC(=O)Nc1ccc(N2CCOCC2)cc1 was read as STK33 kinase inh -2, GSK3 alpha inh -3, Efflux pump inh 1.3*, PolyA inh 9, Yeast cmpd fluor 106, Mdr1 pump inh 0, Cdr2 pump inh 112 and Cdr1 pump inh 0.
`CNS(=O)(=O)c1ccc(C(=O)NCC(=O)NCC2COc3ccccc3O2)cc1` (stereo not drawn) gave STK33 kinase inh 8, GSK3 alpha inh 2, Efflux pump inh 0.6*, Yeast cmpd fluor 105, Mdr1 pump inh 0, Cdr2 pump inh 95 and Cdr1 pump inh 0.
Screening CC1O[C@@H]2O[C@](O[C@H](C)CC[C@@H](C)O)(c3ccccc3)O[C@@H]2C[C@H]1O (stereo partly drawn) returned STK33 kinase inh 0, GSK3 alpha inh 2, Efflux pump inh 0, PolyA inh -7 and GSK3B inh 2.
For COC(=O)C(Cc1ccccc1)NC(=O)CCNC(=O)c1ccco1 (stereo not drawn) the results were STK33 kinase inh 7, GSK3 alpha inh 6, Efflux pump inh 0.8*, PolyA inh 13, GSK3B inh -3, Yeast cmpd fluor 91, Mdr1 pump inh 0, Cdr2 pump inh 85 and Cdr1 pump inh 0.
Screening CCC1=C(OC(=O)N(CC)CC)N2C(=O)OC(=NCCc3c[nH]c4ccccc34)[C@]2(Cc2ccccc2)[C@H]2C1=CC[C@H]1C(=O)N(CC)C(=O)[C@H]12 returned STK33 kinase inh 0, GSK3 alpha inh 2, Efflux pump inh 39*, PolyA inh -10, GSK3B inh 2, Yeast cmpd fluor 106, Mdr1 pump inh 0, Cdr2 pump inh 91 and Cdr1 pump inh 0.
`Cc1cccc(C(=O)NC(=S)Nc2ccc(Cc3ccncc3)cc2)c1` gave STK33 kinase inh 2, GSK3 alpha inh 1, Efflux pump inh 0.7*, PolyA inh 1, GSK3B inh -1, Yeast cmpd fluor 103, Mdr1 pump inh 0, Cdr2 pump inh 121 and Cdr1 pump inh 0.
Cc1nc2ccc(NC(=O)CCS(=O)(=O)c3ccccc3)cc2s1 was read as STK33 kinase inh -1, GSK3 alpha inh -1, Efflux pump inh 0, PolyA inh 17 and GSK3B inh 1.
`Cc1c(NC(=O)Cn2cc([N+](=O)[O-])cn2)c(=O)n(-c2ccccc2)n1C` gave STK33 kinase inh -2, GSK3 alpha inh -19, Efflux pump inh 0, PolyA inh 3 and GSK3B inh 0.
For Cc1ccc(C(=O)N2CCN(c3ccc(NC(=O)CSc4ccc(Cl)cc4)cc3)CC2)cc1 the results were STK33 kinase inh 5, GSK3 alpha inh 2, Efflux pump inh 8.0*, PolyA inh 0, GSK3B inh 1, Yeast cmpd fluor 105, Mdr1 pump inh 0, Cdr2 pump inh 110 and Cdr1 pump inh 0.
COc1ccc(C(=O)N(C)Cc2ccccn2)cc1OC1CCN(C(C)C)CC1 was read as STK33 kinase inh -1, GSK3 alpha inh 0, Efflux pump inh 0, PolyA inh 12 and GSK3B inh 0.
For CCOC(=O)C1=C(C)Nc2sc(C(=O)c3ccc(OC)cc3)c(N)c2C1c1ccc(C(=O)OC)cc1 (stereo not drawn) the results were STK33 kinase inh 9, GSK3 alpha inh 10, Efflux pump inh 11*, PolyA inh 7, GSK3B inh 3, Yeast cmpd fluor 106, Mdr1 pump inh 0, Cdr2 pump inh 107 and Cdr1 pump inh 0.
Screening Cc1cnc(C(=O)NC2CC(C)(C)Cc3c2cnn3-c2ccccc2)cn1 (stereo not drawn) returned STK33 kinase inh 0, GSK3 alpha inh 1, Efflux pump inh 1, PolyA inh -17, GSK3B inh -6, Yeast cmpd fluor 98, Mdr1 pump inh 0, Cdr2 pump inh 107 and Cdr1 pump inh 0.
Screening CC1O[C@@H](OC2C(COC3OC(CO)C(O)[C@H](O)C3O)OC(OC3CC[C@]4(C)C(CC[C@@]5(C)[C@@H]4CC=C4[C@@H]6CC(C)(C)CC[C@]6(CO)C(O)C[C@]45C)C3(C)C)C(O)C2O)C(O)C(O)C1O (stereo partly drawn) returned STK33 kinase inh 0, GSK3 alpha inh -2 and Efflux pump inh 1.
`S=C(Nc1ccc(Cl)cc1Cl)N1CCCCC1` gave STK33 kinase inh -3, GSK3 alpha inh -1, Efflux pump inh 16*, PolyA inh -7, GSK3B inh 2, Yeast cmpd fluor 98, Mdr1 pump inh 0, Cdr2 pump inh 112 and Cdr1 pump inh 0.
Screening CC(C)(C)c1ccc(C(=O)N2CCN(c3ncccn3)CC2)cc1 returned STK33 kinase inh 1, GSK3 alpha inh -2, Efflux pump inh 0, PolyA inh 8 and GSK3B inh 3.

Compound activity (PubChem)
